Measurements published in ChEMBL document CHEMBL5376013, “Design, synthesis and biological evaluation of novel morpholinopyrimidine-5-carbonitrile derivatives as dual PI3K/mTOR inhibitors” (RSC Med Chem, 2024).

Experiments:
Type in all cases: functional
Conditions in all cases: read-out: GI
HL-60 = experiment: Antitumor activity against human HL-60 cells assessed as growth inhibition at 10 uM relative to control
Procedure, shortened: (§1)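 After drug addition, plates were incubated 48 h at 37 °C under 5% CO2. Adherent cells were fixed with cold TCA (10% final, 60 min, 4 °C) and suspension cells with 16% final TCA. Staining used 0.4% SRB in 1% acetic acid, solubilized in 10 mM trizma, read at A515. Percent growth was calculated from time-zero, control and treated absorbances.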

K562 = experiment: Antitumor activity against human K562 cells assessed as growth inhibition at 10 uM relative to control; procedure, shortened: as §1
MOLT-4 = experiment: Antitumor activity against human MOLT-4 cells assessed as growth inhibition at 10 uM relative to control; procedure, shortened: as §1
SR = experiment: Antitumor activity against human SR cells assessed as growth inhibition at 10 uM relative to control
Procedure, shortened: (§2)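 Drug exposure 48 h at 37 °C, 5% CO2. Adherent cells fixed with cold TCA (10% final), suspension cells with TCA (16% final). Stained with 0.4% SRB in 1% acetic acid, dissolved in 10 mM Tris, A515. Growth relative to time-zero and untreated control.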

A549 = experiment: Antitumor activity against human A549 cells assessed as growth inhibition at 10 uM relative to control; procedure, shortened: as §1
EKVX = experiment: Antitumor activity against human EKVX cells assessed as growth inhibition at 10 uM relative to control; procedure, shortened: as §1
HOP-62 = experiment: Antitumor activity against human HOP-62 cells assessed as growth inhibition at 10 uM relative to control; procedure, shortened: as §1
HOP-92 = experiment: Antitumor activity against human HOP-92 cells assessed as growth inhibition at 10 uM relative to control; procedure, shortened: as §1
NCI-H226 = experiment: Antitumor activity against human NCI-H226 cells assessed as growth inhibition at 10 uM relative to control; procedure, shortened: as §1
NCI-H23 = experiment: Antitumor activity against human NCI-H23 cells assessed as growth inhibition at 10 uM relative to control; procedure, shortened: as §1
NCI-H322M = experiment: Antitumor activity against human NCI-H322M cells assessed as growth inhibition at 10 uM relative to control; procedure, shortened: as §1
NCI-H522 = experiment: Antitumor activity against human NCI-H522 cells assessed as growth inhibition at 10 uM relative to control; procedure, shortened: as §1
COLO 205 = experiment: Antitumor activity against human COLO 205 cells assessed as growth inhibition at 10 uM relative to control; procedure, shortened: as §1
HCC 2998 = experiment: Antitumor activity against human HCC 2998 cells assessed as growth inhibition at 10 uM relative to control; procedure, shortened: as §1
HCT-116 = experiment: Antitumor activity against human HCT-116 cells assessed as growth inhibition at 10 uM relative to control; procedure, shortened: as §1
HCT-15 = experiment: Antitumor activity against human HCT-15 cells assessed as growth inhibition at 10 uM relative to control; procedure, shortened: as §1
SF-268 = experiment: Antitumor activity against human SF-268 cells assessed as growth inhibition at 10 uM relative to control; procedure, shortened: as §1
SF-295 = experiment: Antitumor activity against human SF-295 cells assessed as growth inhibition at 10 uM relative to control; procedure, shortened: as §1
SF-539 = experiment: Antitumor activity against human SF-539 cells assessed as growth inhibition at 10 uM relative to control; procedure, shortened: as §1
SNB-19 = experiment: Antitumor activity against human SNB-19 cells assessed as growth inhibition at 10 uM relative to control; procedure, shortened: as §2
SNB-75 = experiment: Antitumor activity against human SNB-75 cells assessed as growth inhibition at 10 uM relative to control; procedure, shortened: as §2
U-251 = experiment: Antitumor activity against human U-251 cells assessed as growth inhibition at 10 uM relative to control; procedure, shortened: as §2
LOX IMVI = experiment: Antitumor activity against human LOX IMVI cells assessed as growth inhibition at 10 uM relative to control; procedure, shortened: as §1
M14 = experiment: Antitumor activity against human M14 cells assessed as growth inhibition at 10 uM relative to control; procedure, shortened: as §1
MDA-MB-435 = experiment: Antitumor activity against human MDA-MB-435 cells assessed as growth inhibition at 10 uM relative to control; procedure, shortened: as §1
SK-MEL-2 = experiment: Antitumor activity against human SK-MEL-2 cells assessed as growth inhibition at 10 uM relative to control; procedure, shortened: as §1
SK-MEL-5 = experiment: Antitumor activity against human SK-MEL-5 cells assessed as growth inhibition at 10 uM relative to control; procedure, shortened: as §2
UACC-257 = experiment: Antitumor activity against human UACC-257 cells assessed as growth inhibition at 10 uM relative to control; procedure, shortened: as §2
IGROV-1 = experiment: Antitumor activity against human IGROV-1 cells assessed as growth inhibition at 10 uM relative to control; procedure, shortened: as §1
OVCAR-3 = experiment: Antitumor activity against human OVCAR-3 cells assessed as growth inhibition at 10 uM relative to control; procedure, shortened: as §1
OVCAR-4 = experiment: Antitumor activity against human OVCAR-4 cells assessed as growth inhibition at 10 uM relative to control; procedure, shortened: as §1
OVCAR-5 = experiment: Antitumor activity against human OVCAR-5 cells assessed as growth inhibition at 10 uM relative to control; procedure, shortened: as §1
OVCAR-8 = experiment: Antitumor activity against human OVCAR-8 cells assessed as growth inhibition at 10 uM relative to control; procedure, shortened: as §1
SK-OV-3 = experiment: Antitumor activity against human SK-OV-3 cells assessed as growth inhibition at 10 uM relative to control; procedure, shortened: as §2
786-0 = experiment: Antitumor activity against human 786-0 cells assessed as growth inhibition at 10 uM relative to control; procedure, shortened: as §1
A498 = experiment: Antitumor activity against human A498 cells assessed as growth inhibition at 10 uM relative to control; procedure, shortened: as §1
CAKI-1 = experiment: Antitumor activity against human CAKI-1 cells assessed as growth inhibition at 10 uM relative to control; procedure, shortened: as §1
RXF 393 = experiment: Antitumor activity against human RXF 393 cells assessed as growth inhibition at 10 uM relative to control; procedure, shortened: as §1
TK-10 = experiment: Antitumor activity against human TK-10 cells assessed as growth inhibition at 10 uM relative to control; procedure, shortened: as §2
UO-31 = experiment: Antitumor activity against human UO-31 cells assessed as growth inhibition at 10 uM relative to control; procedure, shortened: as §2
PC-3 = experiment: Antitumor activity against human PC-3 cells assessed as growth inhibition at 10 uM relative to control; procedure, shortened: as §1
DU-145 = experiment: Antitumor activity against human DU-145 cells assessed as growth inhibition at 10 uM relative to control; procedure, shortened: as §1
MCF7 = experiment: Antitumor activity against human MCF7 cells assessed as growth inhibition at 10 uM relative to control; procedure, shortened: as §1
MDA-MB-231 = experiment: Antitumor activity against human MDA-MB-231 cells assessed as growth inhibition at 10 uM relative to control; procedure, shortened: as §1
Hs-578T = experiment: Antitumor activity against human Hs-578T cells assessed as growth inhibition at 10 uM relative to control; procedure, shortened: as §1
BT-549 = experiment: Antitumor activity against human BT-549 cells assessed as growth inhibition at 10 uM relative to control; procedure, shortened: as §1

SMILES: N#Cc1c(-c2ccc(Cl)cc2)nc(N/N=C/c2ccco2)nc1N1CCOCC1
- inhibition of growth at 10 µM (HL-60): < 1%
- inhibition of growth at 10 µM (K562): < 1%
- inhibition of growth at 10 µM (MOLT-4): 17%
- inhibition of growth at 10 µM (SR): < 1%
- inhibition of growth at 10 µM (A549): 21.1%
- inhibition of growth at 10 µM (EKVX): 53.5%
- inhibition of growth at 10 µM (HOP-62): 33.6%
- inhibition of growth at 10 µM (HOP-92): 59.4%
- inhibition of growth at 10 µM (NCI-H226): 59.4%
- inhibition of growth at 10 µM (NCI-H23): 29.2%
- inhibition of growth at 10 µM (NCI-H322M): 30.6%
- inhibition of growth at 10 µM (NCI-H522): 37.7%
- inhibition of growth at 10 µM (COLO 205): 24.8%
- inhibition of growth at 10 µM (HCC 2998): 25.2%
- inhibition of growth at 10 µM (HCT-116): 23.9%
- inhibition of growth at 10 µM (HCT-15): 19.7%
- inhibition of growth at 10 µM (SF-268): 25.5%
- inhibition of growth at 10 µM (SF-295): 26.2%
- inhibition of growth at 10 µM (SF-539): 24.7%
- inhibition of growth at 10 µM (SNB-19): 20%
- inhibition of growth at 10 µM (SNB-75): 89.7%
- inhibition of growth at 10 µM (U-251): < 1%
- inhibition of growth at 10 µM (LOX IMVI): 21.3%
- inhibition of growth at 10 µM (M14): 28.6%
- inhibition of growth at 10 µM (MDA-MB-435): 20.6%
- inhibition of growth at 10 µM (SK-MEL-2): 17.7%
- inhibition of growth at 10 µM (SK-MEL-5): 19.1%
- inhibition of growth at 10 µM (UACC-257): < 1%
- inhibition of growth at 10 µM (IGROV-1): 74.2%
- inhibition of growth at 10 µM (OVCAR-3): 33.4%
- inhibition of growth at 10 µM (OVCAR-4): 54.4%
- inhibition of growth at 10 µM (OVCAR-5): 23.1%
- inhibition of growth at 10 µM (OVCAR-8): 21.1%
- inhibition of growth at 10 µM (SK-OV-3): 50.6%
- inhibition of growth at 10 µM (786-0): 25.9%
- inhibition of growth at 10 µM (A498): < 1%
- inhibition of growth at 10 µM (CAKI-1): < 1%
- inhibition of growth at 10 µM (RXF 393): < 1%
- inhibition of growth at 10 µM (TK-10): 37.6%
- inhibition of growth at 10 µM (UO-31): 72.9%
- inhibition of growth at 10 µM (PC-3): 31.7%
- inhibition of growth at 10 µM (DU-145): 14.6%
- inhibition of growth at 10 µM (MCF7): < 73.8%
- inhibition of growth at 10 µM (MDA-MB-231): 25.5%
- inhibition of growth at 10 µM (Hs-578T): 31.8%
- inhibition of growth at 10 µM (BT-549): 41.5%

SMILES: N#Cc1c(-c2ccc(Cl)cc2)nc(N/N=C/c2ccc[nH]2)nc1N1CCOCC1
- inhibition of growth at 10 µM (HL-60): 97.7%
- inhibition of growth at 10 µM (K562): 55.8%
- inhibition of growth at 10 µM (MOLT-4): 82.6%
- inhibition of growth at 10 µM (SR): 68.8%
- inhibition of growth at 10 µM (A549): 45.6%
- inhibition of growth at 10 µM (EKVX): 34%
- inhibition of growth at 10 µM (HOP-62): 58.4%
- inhibition of growth at 10 µM (HOP-92): 31.1%
- inhibition of growth at 10 µM (NCI-H226): 31.1%
- inhibition of growth at 10 µM (NCI-H23): < 1%
- inhibition of growth at 10 µM (NCI-H322M): < 1%
- inhibition of growth at 10 µM (NCI-H522): 91.7%
- inhibition of growth at 10 µM (COLO 205): 18.4%
- inhibition of growth at 10 µM (HCC 2998): < 1%
- inhibition of growth at 10 µM (HCT-116): < 1%
- inhibition of growth at 10 µM (HCT-15): 21.1%
- inhibition of growth at 10 µM (SF-268): 53.8%
- inhibition of growth at 10 µM (SF-295): 41.6%
- inhibition of growth at 10 µM (SF-539): 66.6%
- inhibition of growth at 10 µM (SNB-19): 25.8%
- inhibition of growth at 10 µM (SNB-75): < 1%
- inhibition of growth at 10 µM (U-251): < 1%
- inhibition of growth at 10 µM (LOX IMVI): 12.2%
- inhibition of growth at 10 µM (M14): < 1%
- inhibition of growth at 10 µM (MDA-MB-435): < 1%
- inhibition of growth at 10 µM (SK-MEL-2): < 1%
- inhibition of growth at 10 µM (SK-MEL-5): 14.8%
- inhibition of growth at 10 µM (UACC-257): 12.1%
- inhibition of growth at 10 µM (IGROV-1): 32.6%
- inhibition of growth at 10 µM (OVCAR-3): 54.4%
- inhibition of growth at 10 µM (OVCAR-4): 25.9%
- inhibition of growth at 10 µM (OVCAR-5): < 1%
- inhibition of growth at 10 µM (OVCAR-8): 14.9%
- inhibition of growth at 10 µM (SK-OV-3): 15.3%
- inhibition of growth at 10 µM (786-0): 76.1%
- inhibition of growth at 10 µM (A498): 68.3%
- inhibition of growth at 10 µM (CAKI-1): < 1%
- inhibition of growth at 10 µM (RXF 393): < 1%
- inhibition of growth at 10 µM (TK-10): 36.7%
- inhibition of growth at 10 µM (UO-31): 85.2%
- inhibition of growth at 10 µM (PC-3): 53.4%
- inhibition of growth at 10 µM (DU-145): 15.8%
- inhibition of growth at 10 µM (MCF7): < 29.3%
- inhibition of growth at 10 µM (MDA-MB-231): 20.3%
- inhibition of growth at 10 µM (Hs-578T): < 1%
- inhibition of growth at 10 µM (BT-549): 83.1%
